Laboratory results taken from paper PMC8716398 (Biochemical and Biophysical Research Communications, 2021).
Like-named read-outs stand apart in the source and are kept apart here.

Assays:
3CLpro [1] = biological target: T1, 3CLpro (Severe acute respiratory syndrome coronavirus 2, UniProt P0DTD1); type: biochemical, SARS-CoV-2
3CLpro [2] = biological target: T1, 3CLpro; assay: Surface plasmon resonance; type: binding, SARS-CoV-2; conditions: SPR, heterogeneous ligand model
3CLpro of SARS-CoV-2 [3] = biological target: T2, 3CLpro of SARS-CoV-2 (Severe acute respiratory syndrome coronavirus 2, UniProt P0DTD1); assay: Analysis of inhibition type; type: biochemical
3CLpro [4] = biological target: T1, 3CLpro; assay: Isothermal titration calorimetry; set-up: species or system SARS-CoV-2; conditions: KD of the secondary binding, ITC, two sets of independent sites model, 25 °C
Method in brief: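 ITC was run at 25 °C in 10 mM HEPES pH 7.4 containing 2% DMSO. Test compound (2 mM, syringe) was injected stepwise into 40 μM 3CLpro in the cell, with 120 s between injections. A matching titration into buffer alone was subtracted. Integrated peak areas were fitted with a two-sets-of-independent-sites model.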

3CLpro [5] = biological target: T1, 3CLpro; assay: biochemical; type: binding, SARS-CoV-2
Papain = biological target: T3, Papain (Carica papaya, UniProt P00784); assay: Enzyme activity assay, hydrolytic activity of Papain; type: biochemical
T3 sequence (P00784 134-345): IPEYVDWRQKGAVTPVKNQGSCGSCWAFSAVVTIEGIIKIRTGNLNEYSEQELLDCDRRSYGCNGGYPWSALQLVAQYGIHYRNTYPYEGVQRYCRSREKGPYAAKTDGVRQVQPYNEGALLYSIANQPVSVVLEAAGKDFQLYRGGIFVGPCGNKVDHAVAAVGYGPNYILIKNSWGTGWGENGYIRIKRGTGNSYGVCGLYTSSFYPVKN

Proteinase K = Proteinase K (Parengyodontium album, UniProt P06873); assay: Enzyme activity assay, hydrolytic activity of Proteinase K; type: biochemical
3CLpro of SARS-CoV-2 [6] = biological target: T2, 3CLpro of SARS-CoV-2; assay: Enzyme activity assay, hydrolytic activity of 3CLpro; type: biochemical
[7] = HTS of ∼6000 compounds at 16.7 μM

Chain of Proteinase K (P06873 106-384): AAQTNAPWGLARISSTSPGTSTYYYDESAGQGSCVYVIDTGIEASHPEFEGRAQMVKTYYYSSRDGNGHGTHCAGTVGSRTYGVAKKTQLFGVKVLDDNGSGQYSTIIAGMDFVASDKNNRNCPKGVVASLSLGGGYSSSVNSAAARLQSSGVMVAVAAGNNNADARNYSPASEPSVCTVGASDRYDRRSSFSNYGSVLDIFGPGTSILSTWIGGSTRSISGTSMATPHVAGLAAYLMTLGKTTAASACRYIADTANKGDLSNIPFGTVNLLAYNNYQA

SMILES: CCN(CC)C(=S)SSC(=S)N(CC)CC [Disulfiram]
- HTS outcome (potential 3CLpro inhibitor) (3CLpro [1]; [7]): screened out

SMILES: O=c1c2ccccc2[se]n1-c1ccccc1 [Ebselen]
- HTS outcome (potential 3CLpro inhibitor) (3CLpro [1]): screened out

SMILES: O=C(O)c1ccccc1-c1c2cc(Br)c(=O)cc-2oc2[c]([Hg+])c(O)c(Br)cc12 [Merbromin]
- ka1 (3CLpro [2]; first set): 694.6 ± 2.61 M⁻¹ s⁻¹
- kd1 (3CLpro [2]; first set): 1.25 ± 0.01 × 10^−3 s^−1
- ka2 (3CLpro [2]; second set): 646.7 ± 3.98 M⁻¹ s⁻¹
- kd2 (3CLpro [2]; second set): 16.25 ± 0.08 × 10^−3 s^−1
- Ki (3CLpro of SARS-CoV-2 [3]): 3.93 ± 1.41 µM
- mixed constant (Alpha) (3CLpro of SARS-CoV-2 [3]; mixed model inhibition, global fit Eqn. (4)): 3.77 ± 3.96
- Kd (3CLpro [4]): 67.8 µM
- Kd (3CLpro [5]): 11.8 ± 0.98 µM
- IC50 (Papain): 8.03 µM
- IC50 (Proteinase K): > 70 µM
- IC50 (3CLpro of SARS-CoV-2 [6]): 2.7 ± 0.17 µM

SMILES: CCC(C)SSc1ncc[nH]1 (centres unmarked) [PX-12]
- HTS outcome (potential 3CLpro inhibitor) (3CLpro [1]): screened out

SMILES: CC(C)=CC[C@@H](O)C1=CC(=O)c2c(O)ccc(O)c2C1=O [Shikonin]
- HTS outcome (potential 3CLpro inhibitor) (3CLpro [1]; [7]): screened out

SMILES: Cn1sc(=O)n(Cc2ccccc2)c1=O [TDZD-8]
- HTS outcome (potential 3CLpro inhibitor) (3CLpro [1]; [7]): screened out

SMILES: O=c1sn(-c2cccc3ccccc23)c(=O)n1Cc1ccccc1 [Tideglusib]
- HTS outcome (potential 3CLpro inhibitor) (3CLpro [1]; [7]): screened out
